Test results: ChEMBL document CHEMBL4385601, “Anti-Zika Activity of a Library of Synthetic Carbohydrate Receptors” (J Med Chem, 2019)
Calls of active or inactive are those of the source. The rule behind the calls is not given here.

Tests used:
[1] = Binding affinity to alpha mannose in CD2Cl2 by NMR analysis
[2] = Binding affinity to beta mannose in CD2Cl2 by NMR analysis
[3] = test system: Zika virus; test: Antiviral activity against Zika virus harboring subgenomic GFP replicon infected in human HeLa cells assessed as reduction in viral infection preincubated for 30 mins followed by viral infection and measured after 72 hrs; type: functional, organism-based
Procedure, shortened: (§1)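 Vero or HeLa cells (DMEM, 10% FBS) at 5,000/well were pretreated 30 min at room temperature; compound came from 10 mM DMSO stock diluted in medium. Cells were infected with reporter particles (ZIKV C-prM-E carrying a WNV GFP replicon) at a dose giving up to 1000 GFP+ cells/well. After 72 h at 37 °C, whole-well GFP+ counts were normalised to DMSO-treated infected cells. Wells were run in duplicate/triplicate, three experiments; IC50 taken from curve fits.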

[4] = test system: Zika virus; test: Antiviral activity against Zika virus harboring subgenomic GFP replicon infected in African green monkey Vero cells assessed as reduction in viral infection preincubated for 30 mins followed by viral infection and measured after 72 hrs; type: functional, organism-based; procedure, shortened: as §1
[5] = Cytotoxicity against African green monkey Vero cells assessed as reduction in cell viability measured after 72 hrs by Celltiter-Glo luminescence assay; type: cell-based; settings: chlorocebus sabaeus, read-out: TC50
Procedure, shortened: (§2)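 Vero or HeLa cells at 5,000/well were exposed to compound in duplicate for 72 h at 37 °C. Viability was read as cellular ATP by CellTiter-Glo luminescence and normalised to DMSO-treated cells as 100%. TC50 came from 4-parameter sigmoidal logistic fits.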

[6] = Cytotoxicity against human HeLa cells assessed as reduction in cell viability measured after 72 hrs by Celltiter-Glo luminescence assay; type: cell-based; settings: read-out: TC50; procedure, shortened: as §2
[7] = test system: Zika virus; test: Antiviral activity against Zika virus harboring subgenomic GFP replicon infected in African green monkey Vero cells assessed as reduction in viral infection treated 4 hrs post-infection and measured 72 hrs post-infection; type: functional, organism-based
Procedure, shortened: (§3)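 Vero cells were infected with a predetermined dose of ZIKV GFP reporter virus particles. Compound was added 4 h or 24 h after infection. Plates were fixed 72 h post-infection and GFP+ cells per well counted by whole-well imaging.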

[8] = test system: Zika virus; test: Antiviral activity against Zika virus harboring subgenomic GFP replicon infected in African green monkey Vero cells assessed as reduction in viral infection treated 24 hrs post-infection and measured 72 hrs post-infection; type: functional, organism-based; procedure, shortened: as §3
[9] = test system: Zika virus; test: Antiviral activity against Zika virus harboring subgenomic GFP replicon infected in African green monkey Vero cells assessed as reduction in viral infection at 100 uM preincubated for 30 mins followed by viral infection and measured after 72 hrs; type: functional, organism-based
[10] = Therapeutic index, ratio of TC50 for African green monkey Vero cells to IC50 for Zika virus harboring subgenomic GFP replicon infected in African green monkey Vero cells; type: toxicity; settings: read-out: TI
[11] = test system: Zika virus; test: Antiviral activity against Zika virus PRVABC-59 infected in African green monkey Vero cells assessed as reduction in viral infection up to 8 uM pretreated for 30 mins followed by viral infection and measured by 4G2 antibody based assay; type: functional, organism-based
Procedure, shortened: (§4)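 Vero cells at 7,500/well were pretreated with compound for 30 min at room temperature. They were then infected with PRVABC59 at a titration-set dose giving ~2000-3000 infected cells/well. Cells were fixed and stained with 4G2 anti-envelope antibody plus Alexa 488 secondary. Whole wells were imaged and positive cells counted, in triplicate wells, with the experiment repeated. Microscopy images were taken with DAPI nuclear counterstain.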

[12] = test system: Vero; test: Inhibition of envelope glycoprotein N154Q mutant in Zika virus infected in African green monkey Vero cells assessed as reduction in viral infection up to 8 uM pretreated for 30 mins followed by viral infection and measured 72 hrs post-infection; type: cell-based
Procedure, shortened: (§5)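 N154Q reporter particles were made by transfecting 293T cells 1:1 with C-prME-N154Q and subgenomic WNV GFP replicon plasmids, harvested at 48 h. Vero cells were pretreated with compound for 30 min at room temperature, then infected with wild-type or N154Q particles. GFP+ cells per well were counted from whole-well images at 72 h; mean ±SD of triplicate wells.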

[13] = test system: Zika virus; test: Antiviral activity against Zika virus PRVABC-59 infected in African green monkey Vero cells assessed as reduction in viral infection at 8 uM pretreated for 30 mins followed by viral infection and measured by DAPI staining-based fluorescence microscopic method; type: functional, organism-based; procedure, shortened: as §4
[14] = test system: Zika virus; test: Antiviral activity against Zika virus PRVABC-59 infected in African green monkey Vero cells assessed as reduction in viral infection up to 200 uM pretreated for 30 mins followed by viral infection and measured by 4G2 antibody based assay; type: functional, organism-based; procedure, shortened: as §4
[15] = test system: Zika virus; test: Antiviral activity against Zika virus PRVABC-59 infected in African green monkey Vero cells assessed as reduction in viral infection at 200 uM pretreated for 30 mins followed by viral infection and measured by DAPI staining-based fluorescence microscopic method; type: functional, organism-based; procedure, shortened: as §4
[16] = test system: Vero; test: Inhibition of envelope glycoprotein N154Q mutant in Zika virus infected in African green monkey Vero cells assessed as reduction in viral infection up to 200 uM pretreated for 30 mins followed by viral infection and measured 72 hrs post-infection; type: cell-based; procedure, shortened: as §5
[17] = Zika virus, Vero, read-out: IC50

Row | SMILES | Ka [1] | Ka [2] | IC50 [3] | IC50 [4, 17] | CC50 at 72 h [5] | CC50 at 72 h [6] | Activity [7] | Activity [8] | Activity [9] | also measured
1 | c1c[nH]c(CNCc2cc(CNCc3ccc[nH]3)cc(-c3cc(CNCc4ccc[nH]4)cc(CNCc4ccc[nH]4)c3)c2)c1 | 1.4 ×10³ /M | 3.6 ×10⁴ /M | 450 nM | 360 nM | 34200 nM | 2430 nM | inactive | inactive | Active | –
2 | O=C(NCc1cc(CNC(=O)c2ccco2)cc(-c2cc(CNC(=O)c3ccco3)cc(CNC(=O)c3ccco3)c2)c1)c1ccco1 | – | – | – | – | – | – | – | – | Active | IC50 ([4]; vero): Nd(Insoluble)
3 | c1c[nH]c(CNCc2cc(CNCc3ccc[nH]3)cc(-c3cc(CNCc4ccc[nH]4)cc(Cn4cc(COCCOCCOCCOCc5cn(Cc6cc(CNCc7ccc[nH]7)cc(-c7cc(CNCc8ccc[nH]8)cc(CNCc8ccc[nH]8)c7)c6)nn5)nn4)c3)c2)c1 | 2.6 ×10³ /M | 1.7 ×10³ /M | 240 nM | 160 nM | 36200 nM | 2480 nM | inactive | inactive | Active | selectivity ratio [10]: > 220; Activity [11]: Active; inhibition [12]: Active; Activity [13]: Active
4 | C(=N\Cc1cc(C/N=C/c2ccc[nH]2)cc(-c2cc(C/N=C/c3ccc[nH]3)cc(C/N=C/c3ccc[nH]3)c2)c1)/c1ccc[nH]1 | 3 ×10³ /M | 2.4 ×10³ /M | 3060 nM | 1360 nM | 46100 nM | 17600 nM | inactive | inactive | Active | –
5 | C(=N\Cc1cc(C/N=C/c2ccco2)cc(-c2cc(C/N=C/c3ccco3)cc(C/N=C/c3ccco3)c2)c1)/c1ccco1 | 2 ×10² /M | 3.7 ×10¹ /M | – | > 100000 nM | – | – | – | – | Active | –
6 | Cc1ccc(C(=O)Nc2ccc(S(=O)(=O)O)c3cc(S(=O)(=O)O)cc(S(=O)(=O)O)c23)cc1NC(=O)c1cccc(NC(=O)Nc2cccc(C(=O)Nc3cc(C(=O)Nc4ccc(S(=O)(=O)O)c5cc(S(=O)(=O)O)cc(S(=O)(=O)O)c45)ccc3C)c2)c1 [SURAMIN] | – | – | – | 44000 nM | > 200000 nM | – | inactive | inactive | – | Activity [4]: Dose-dependent effect; Activity [14]: Active; Activity [15]: Active; inhibition [16]: Active
7 | O=C(NCc1cc(CNC(=O)c2cccs2)cc(-c2cc(CNC(=O)c3cccs3)cc(CNC(=O)c3cccs3)c2)c1)c1cccs1 | – | – | – | > 100000 nM | – | – | – | – | Active | –
8 | Cn1ccnc1CNCc1cc(CNCc2nccn2C)cc(-c2cc(CNCc3nccn3C)cc(CNCc3nccn3C)c2)c1 | 4.4 ×10³ /M | 5.9 ×10² /M | – | > 100000 nM | – | – | – | – | Active | –
9 | NCc1cc(CN)cc(-c2cc(CN)cc(CN)c2)c1 | – | – | – | > 100000 nM | – | – | – | – | Active | –
10 | C(=N\Cc1cc(C/N=C/c2cccs2)cc(-c2cc(C/N=C/c3cccs3)cc(C/N=C/c3cccs3)c2)c1)/c1cccs1 | inactive | inactive | – | > 100000 nM | – | – | – | – | Active | –
11 | c1coc(CNCc2cc(CNCc3ccco3)cc(-c3cc(CNCc4ccco4)cc(CNCc4ccco4)c3)c2)c1 | 1.1 ×10² /M | 5.4 ×10¹ /M | 350 nM | 1130 nM | 5430 nM | 2510 nM | inactive | inactive | Active | –
12 | c1coc(CNCc2cc(CNCc3ccco3)cc(-c3cc(CNCc4ccco4)cc(Cn4cc(COCCOCCOCCOCc5cn(Cc6cc(CNCc7ccco7)cc(-c7cc(CNCc8ccco8)cc(CNCc8ccco8)c7)c6)nn5)nn4)c3)c2)c1 | – | – | 1370 nM | 12400 nM | 51500 nM | 2220 nM | – | – | Active | –
13 | c1csc(CNCc2cc(CNCc3cccs3)cc(-c3cc(CNCc4cccs4)cc(CNCc4cccs4)c3)c2)c1 | 1.4 ×10² /M | inactive | 560 nM | 1310 nM | 4120 nM | 2470 nM | inactive | inactive | Active | –
